Consider 16 compounds from ChEMBL document CHEMBL1125801, “Fluorinated colchicinoids: antitubulin and cytotoxic properties” (J Med Chem, 1991).

Data set [1] deals with J774. The data set can be described thus: (§1) Cytotoxic activity against mouse macrophage cell line J7.COL-100. The class given is functional. Particulars: read-out: ED50 (the source's name).
Data set [2] is described as follows: Retention time of the compound. The format is ADME.
A short description of data set [3]: Partition coefficient (logP). The settings on record: octanol/water. The format is physicochemical.
The test system of data set [4] is P388. The data set can be described thus: Cytotoxic activity against P388 mouse lymphocytic leukemia cell line (doxorubicin resistant). Particulars: read-out: ED50 (the source's name). The class given is functional.
The target in data set [5] is T1, Tubulin (Bos taurus) (UniProt Q6B856+Q862L2+Q862F3). The settings on record: at 5 µM.
Data set [6] addresses T1, Tubulin (Bos taurus). Particulars: at 2 µM.
Data set [7] deals with P388. The experiment in a line: Cytotoxic activity against P388 mouse lymphocytic leukemia cell line. The class given is functional. The settings on record: read-out: ED50 (the source's name).
The target of data set [8] is T1, Tubulin (Bos taurus). The settings on record: at 2 µM. This is another data set of the same source.
Data set [9] deals with T1, Tubulin (Bos taurus). The settings on record: at 5 µM. This is another data set of the same source.
Data set [10] has as its system J774.2. The data set can be described thus: Cytotoxic activity against mouse macrophage cell line J774.2. The format is functional. Particulars: read-out: ED50 (the source's name).
The test system of data set [11] is J774. The data set can be described thus: Cytotoxic activity against mouse macrophage cell line J7.VBL-1. The settings on record: read-out: ED50 (the source's name). The format is functional.
Data set [12] can be described thus: Retention time of the compound; NT-Not Tested. The class given is ADME.
Data set [13] has as its system J774. The description is as §1. The format is functional. Particulars: J774, read-out: ED50. An outline of the steps: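 Colchicine-resistant variant of mouse macrophage-like J774.2, kept in 100 μM colchicine. Cells were exposed with or without drug in triplicate per concentration for 72 h, ending before controls reached confluency, and then living cells were counted.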

Data set [14] relates to J774.2. The data set can be described thus: Cytotoxic activity against mouse macrophage cell line J774.2 after 72 hr. The class given is functional. The settings on record: J774.2, 72 h, read-out: ED50 (the source's name). An outline of the steps: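 Mouse macrophage-like J774.2 (wild type) cells were incubated with or without drug for 72 h, before controls reached confluency, in triplicate per concentration.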

In the case of `COc1cc2c(c(OC)c1OC)-c1ccc(=N)c(O)cc1C(NC(=O)C(F)(F)F)CC2` (configuration not stated), the EC50 stood at 4.5 µM with J774 [1]; 0.06 µM in the data set on P388 [4]; 0.013 µM in the data set with P388 [7]; 0.01 µM in the data set on J774.2 [10]; 1.3 µM in the data set on J774 [11]. The compound further returned a tR in data set [2] of 5.7 min. For the same compound, the logP – broadly, a log measure of how a compound divides between an organic and an aqueous phase – in data set [3] was 2.32. Moreover, the ITP on Tubulin (Bos taurus) [5] was 79%; at Tubulin (Bos taurus) [6] it was 42%; at Tubulin (Bos taurus) [8], 48%; on Tubulin (Bos taurus) [9] it was 82%.

With `COc1cc2c(c(OC)c1OC)-c1ccc(=N)c(O)cc1C(NC(C)=O)CC2` (configuration not stated), the EC50 worked out at 70 µM in the data set on J774 [1]; 0.4 µM in the data set with P388 [4]; 0.013 µM with P388 [7]; 0.02 µM in the data set on J774.2 [10]; 15 µM in the data set on J774 [11]. Further, in [2], the tR stood at 4 min. The compound further showed a logP in [3] of 0.3.

`COc1cc2c(c(OC)c1OC)-c1cc/c(=N/CCF)c(O)cc1C(NC(C)=O)CC2` (configuration not stated): the EC50 with J774 [1] stood at 32 µM; with P388 [4], 0.47 µM; with P388 [7], 0.023 µM; with J774.2 [10], 0.15 µM; in the data set on J774 [11], 4.8 µM. In addition, the tR in [2] was 5.1 min. The compound further yielded a logP in data set [3] of 1.7.

With `COc1cc2c(c(OC)c1OC)-c1ccc(OC)c(=O)cc1[C@@H](NC(=O)C(F)(F)F)CC2`, the EC50 in the data set with J774 [1] stood at 14 µM; in the data set with P388 [4], 0.04 µM; with P388 [7], 0.004 µM; in the data set with J774.2 [10], 0.01 µM; in the data set on J774 [11], 0.8 µM. Moreover, the tR in [2] was determined as 5.4 min. Besides, the logP in [3] is 1.72.

Take `COc1cc2c(c(OC)c1OC)-c1ccc(=O)c(OC)cc1C(NC(=O)C(F)(F)F)CC2` (configuration not stated): in data set [3], the logP worked out at 2.08. Besides, the tR in data set [12] was 5.9 min. For the same compound, the EC50 is 13 µM in the data set with P388 [4], 1.5 µM with P388 [7], 3.9 µM in the data set on J774.2 [10] and more than 20 µM in the data set with J774 [11]. This compound returned an ITP on Tubulin (Bos taurus) [9] (at 100 µM) of 10%.

For `COc1cc2c(c(OC)c1OC)-c1cc/c(=N/CC(F)(F)F)c(O)cc1C(NC(C)=O)CC2` (configuration not stated), the EC50 came out at 50 µM in the data set on J774 [1]; 0.9 µM in the data set on P388 [4]; 0.051 µM with P388 [7]; 0.19 µM in the data set on J774.2 [10]; 17 µM in the data set with J774 [11]. In data set [2], the tR was found to be 7.4 min. Besides, in data set [3], the logP came out at 1.45.

In turn, `COc1cc2c(c(OC)c1OC)-c1ccc(=O)c(OC)cc1C(NC(C)=O)CC2` (configuration not stated) showed a logP in data set [3] of 1. Also, the tR in data set [12] came out at 3.9 min. The EC50 with P388 [4] was 15 µM; in the data set with P388 [7] it was 15 µM; with J774.2 [10], 5.6 µM; in the data set on J774 [11], more than 50 µM.

As to `COc1cc2c(c(OC)c1O)-c1ccc(OC)c(=O)cc1C(NC(C)=O)CC2` (configuration not stated), the EC50 in the data set with J774 [1] is 140 µM; in the data set with P388 [4], 1.22 µM; with P388 [7], 0.095 µM; in the data set with J774.2 [10], 0.3 µM; in the data set on J774 [11], 62.5 µM. For the same compound, the tR in [2] is given as 3 min. In addition, the logP in data set [3] turned out to be 0.48.

For `COc1cc2c(c(OC)c1OC)-c1ccc(OC)c(=O)cc1[C@@H](NC(C)=O)CC2` [COLCHICINE], the EC50 with J774 [1] was 200 µM; with P388 [4], 0.47 µM; in the data set with P388 [7] it was 0.012 µM; in the data set on J774.2 [10], 0.06 µM; with J774 [11] it was 17 µM. Further, the tR in data set [2] came out at 3.9 min. The same compound registered a logP in data set [3] of 0.6.

In the case of `COc1cc2c(c(OC)c1O)-c1ccc(OC)c(=O)cc1C(NC(=O)C(F)(F)F)CC2` (configuration not stated), the EC50 was determined as 10.5 µM in the data set with J774 [1]; 0.12 µM in the data set with P388 [4]; 0.04 µM in the data set on P388 [7]; 0.04 µM with J774.2 [10]; 5 µM in the data set with J774 [11]. The tR in data set [2] was found to be 3.8 min. Moreover, in [3], the logP was 1.67. For the same compound, the ITP at Tubulin (Bos taurus) [5] is 47%; at Tubulin (Bos taurus) [6], 17%; at Tubulin (Bos taurus) [8], 24%; at Tubulin (Bos taurus) [9], 35%.

`COc1c(O)cc2c(c1OC)-c1ccc(SC)c(=O)cc1C(NC(C)=O)CC2` (configuration not stated) showed a tR in data set [2] of 3.8 min. For the same compound, in [3], the logP was 1.43.

Compound `COc1cc2c(c(OC)c1OC)-c1ccc(=O)c(O)cc1C(NC(C)=O)CC2` (configuration not stated) showed a logP in data set [3] of 1.2. Besides, the EC50 in the data set with J774 [13] is more than 1000 µM; in the data set with P388 [4], 10 µM; in the data set with P388 [7] it was 1.2 µM; in the data set on J774.2 [10], 3.1 µM; with J774 [11] it was more than 50 µM.

On to `COc1cc2c(c(OC)c1OC)-c1cc/c(=N/CC(F)(F)F)c(O)cc1C(NC(=O)C(F)(F)F)CC2` (configuration not stated), for which the EC50 in the data set with J774 [1] was 8.8 µM; in the data set with J774.2 [14], 0.2 µM; in the data set on P388 [4] it was 0.09 µM; with P388 [7], 0.05 µM; in the data set on J774 [11] it was 2.9 µM. The tR in data set [2] was 10.6 min. Besides, the logP in [3] worked out at 1.36. The ITP at Tubulin (Bos taurus) [5] stood at 35%; on Tubulin (Bos taurus) [6], 15%; on Tubulin (Bos taurus) [8], 30%; at Tubulin (Bos taurus) [9] it was 45%.

With `COc1cc2c(c(OC)c1OC)-c1ccc(=O)c(O)cc1C(NC(=O)C(F)(F)F)CC2` (configuration not stated), the EC50 is 4.9 µM with J774 [1]; 6 µM in the data set on P388 [4]; 3 µM with P388 [7]; 3 µM in the data set on J774.2 [10]; 20 µM in the data set on J774 [11]. In data set [3], the logP came out at 1.82. This compound also came in with an ITP at Tubulin (Bos taurus) [9] (at 100 µM) of 44%.

As for `CC/N=c1/ccc2c(cc1O)C(NC(C)=O)CCc1cc(OC)c(OC)c(OC)c1-2` (configuration not stated), the EC50 in the data set with J774 [1] came out at 15 µM; with P388 [4] it was 0.32 µM; in the data set on P388 [7] it was 0.005 µM; with J774.2 [10] it was 0.01 µM; with J774 [11], 1.9 µM. Further, the tR in data set [2] is 7.5 min. In [3], this compound had a logP of 2.34.

`COc1c(O)cc2c(c1OC)-c1ccc(SC)c(=O)cc1C(NC(=O)C(F)(F)F)CC2` (configuration not stated) came in with a tR in data set [2] of 5.3 min. Moreover, the logP in [3] amounted to 2.61.
